Like-named read-outs stand apart in the source and are kept apart here.
Experiments:
[1] = type: in vivo, mice; conditions: male, mouse, brain, po; for AUC: over 24 h; for Cmax: n = 6 +/- SEM
Kynurenine = Kynurenine production; type: cell-based, human; conditions: LPS +, metabolites 250 ng/mL
Summary of the method: (§1)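 Caco-2 grown 18 days on 8 μm transwells to TEER 500 ohm×cm2, set over THP-1 differentiated with PMA (15 nM, 48 h). Pretreatment 24 h with fermented supernatant (50 μL/1 mL) or metabolites (250 ng/mL), with or without AHR antagonist TMF. Challenge with LPS 1 μg/ml, IFN-γ and ATP in both compartments. Read-outs: TEER before and after; kynurenine by chemical assay, % control; IL-1β by ELISA, fold over untreated. n = 4 wells; t-test.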

[2] = type: in vivo, mice; conditions: male, mouse, plasma, po; for AUC: over 24 h
Caco-2 / THP-1 coculture = test: Transepithelial electrical resistance; type: cell-based, human; conditions: LPS +, TMF + (AHR antagonist); metabolites 250 ng/mL
Summary of the method: as §1

THP-1 cells = test: qPCR gene expression in THP-1 cells of the LPS-challenged coculture; type: cell-based, human; conditions: TMF-treated vs. untreated
[3] = target: T1, aryl hydrocarbon receptor (AHR) (Homo sapiens, UniProt P35869); type: cell-based; conditions: for dependence of the beneficial / anti-inflammatory activity on AHR signaling: LPS-challenged coculture with AHR antagonist TMF; for anti-inflammatory effects (TEER, cytotoxicity, kynurenine, Il-1β gene expression), correlated to Cyp1a1 mRNA expression: LPS-treated coculture, two concentrations (Table S8)
T1 sequence (P35869 11-848): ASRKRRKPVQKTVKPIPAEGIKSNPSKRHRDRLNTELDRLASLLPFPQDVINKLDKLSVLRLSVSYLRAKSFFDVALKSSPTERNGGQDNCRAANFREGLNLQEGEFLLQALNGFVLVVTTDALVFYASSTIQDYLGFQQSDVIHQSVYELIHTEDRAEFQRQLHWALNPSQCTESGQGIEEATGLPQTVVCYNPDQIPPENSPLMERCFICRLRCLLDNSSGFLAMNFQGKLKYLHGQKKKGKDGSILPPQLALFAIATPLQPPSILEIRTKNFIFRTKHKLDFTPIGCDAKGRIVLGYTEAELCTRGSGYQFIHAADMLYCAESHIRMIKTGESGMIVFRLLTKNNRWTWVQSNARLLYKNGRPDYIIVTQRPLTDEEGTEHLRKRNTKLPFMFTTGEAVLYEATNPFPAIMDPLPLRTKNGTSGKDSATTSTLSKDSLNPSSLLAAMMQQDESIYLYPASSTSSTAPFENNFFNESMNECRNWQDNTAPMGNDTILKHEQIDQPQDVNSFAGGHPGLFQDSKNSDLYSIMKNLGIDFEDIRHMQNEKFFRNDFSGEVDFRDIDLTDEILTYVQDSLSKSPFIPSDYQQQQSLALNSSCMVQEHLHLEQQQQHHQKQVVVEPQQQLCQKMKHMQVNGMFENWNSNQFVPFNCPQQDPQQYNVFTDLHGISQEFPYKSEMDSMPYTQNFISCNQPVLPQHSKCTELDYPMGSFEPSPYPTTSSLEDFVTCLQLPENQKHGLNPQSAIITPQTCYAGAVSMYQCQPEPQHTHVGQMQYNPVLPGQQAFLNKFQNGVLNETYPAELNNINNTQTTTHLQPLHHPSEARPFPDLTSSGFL
Summary of the method: as §1

IL-1β = IL-1β production; type: cell-based, human; conditions: LPS +, ELISA, metabolites 250 ng/mL
Summary of the method: as §1

[4] = TMF −, fold change from untreated controls

Row | Compound | AUC ([1]; Chronic BDPP) [ng·h/mL] | AUC ([1]; Chronic Synbiotic) [ng·h/mL] | Cmax ([1]; Chronic BDPP) [ng/mL] | Cmax ([1]; Chronic Synbiotic) [ng/mL] | Tmax ([1]; Chronic BDPP) [min] | Tmax ([1]; Chronic Synbiotic) [min] | Kynurenine (% Change) (Kynurenine; TMF +) | AUC ([2]; Chronic BDPP) [ng·h/mL] | AUC ([2]; Chronic Synbiotic) [ng·h/mL] | Tmax ([2]; Chronic BDPP) [min] | Tmax ([2]; Chronic Synbiotic) [min] | TEER (% Control) (Caco-2 / THP-1 coculture) | Tlr4 expression in TMF-treated cultures (THP-1 cells) | dependence of the beneficial / anti-inflammatory activity on AHR signaling [3] | anti-inflammatory effects (TEER, cytotoxicity, kynurenine, Il-1β gene expression), correlated to Cyp1a1 mRNA expression [3] | IL-1β(Fold Change) (IL-1β; TMF +) | IL-1β(Fold Change) (IL-1β; [4]) | Kynurenine (% Change) (Kynurenine; TMF −)
1 | O=C(O)Cc1ccc(O)cc1 [4-HPAA, 4-Hydroxyphenylacetic acid] | 1350 | 1650 | 66.8 ± 4.7 | 108 ± 6.5 | 60 | 60 | 120.7 ± 7.9 | 3760 | 4460 | 30 | 18 | 70.2 ± 2.0 | suppressed | abrogated by TMF | dose-dependent anti-inflammatory effects | 9.8 ± 0.4τ ^** Fold Change | 5.2 ± 0.6τ Fold Change | –
2 | O=C(O)CCc1ccc(O)cc1 [4-HPPA, 3-(4-Hydroxyphenyl)propionic acid] | – | – | – | – | – | – | 134.3 ± 3.2 | 406 | 2170 | 30 | 18 | 72.3 ± 2.0 | suppressed | abrogated by TMF | dose-dependent anti-inflammatory effects | 9.1 ± 0.0τ ^** Fold Change | 6.4 ± 0.3τ Fold Change | 102.0 ± 2.2τ % Change
3 | O=C(O)/C=C/c1ccc(O)c(O)c1 [CA, Caffeic acid] | – | – | – | – | – | – | 144.1 ± 6.4 | 52.8 | 51.4 | 18 | 18 | 73.2 ± 0.9 | suppressed | abrogated by TMF | dose-dependent anti-inflammatory effects | 10.3 ± 0.3τ ^** Fold Change | 4.0 ± 0.3τ Fold Change | 98.6 ± 7.7τ % Change
4 | O=c1c(O)c(-c2ccc(O)cc2)oc2cc(O)cc(O)c12 [KAMF, Kaempferol] | 87.2 | 288 | 25.3 ± 9.6 | 23 ± 2.6 | 18 | 60 | 131.7 ± 3.9 | 3.5 | 38.2 | 18 | 30 | 75.5 ± 2.1 | – | independent of AHR signaling | dose-dependent anti-inflammatory effects | 10.1 ± 0.7τ Fold Change | 8.4 ± 0.2τ Fold Change | 151.0 ± 3.7 % Change
